The values that follow come from ChEMBL document CHEMBL1770062, “Synthesis and in vitro antitumor activity of new butenolide-containing dithiocarbamates” (Bioorg Med Chem Lett, 2011).

pIC50: −log10 of the molar value.

The test system of one test is HeLa. Put plainly: Antitumor activity against human HeLa cells after 72 hrs by MTT assay. The format is functional, cell-based. Conditions: Homo sapiens, HeLa, 72 h; read-out: IC50. In short, it runs like this: (§1)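 Cells in RPMI 1640 with 10% FBS, 2 mm glutamine, penicillin and streptomycin were seeded at 5 × 10³ per well in 96-well plates. After 24 h at 37 °C the medium was replaced with medium holding compound at several concentrations, and cells were exposed for 72 h. MTT (5 mg/mL stock in PBS) was added for 4 h at 37 °C, formazan was dissolved in DMSO and absorbance read at 490 nm. IC50 was taken from dose–response curves, at least three independent experiments, mean ± SE.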
(Tetrazolium dyes change colour on reduction, which living cells bring about.)
Regarding `CNC(=S)SCC1=CCOC1=O`, the negative-log IC50 (pIC50) is 4.44.

Regarding `CN(C)C(=S)SCC1=CCOC1=O`, the pIC50 is 3.94.

As for `CCN(CC)C(=S)SCC1=CCOC1=O`, the pIC50 was 5.86.

For `CC(C)NC(=S)SCC1=CCOC1=O`, the negative-log IC50 (pIC50) was 3.86.

As to `O=C1OCC=C1CSC(=S)NC1CC1`, the pIC50 was 4.62.

In the case of `O=C1OCC=C1CSC(=S)NC1CCCCC1`, the pIC50 is 3.82.

As for `O=C1OCC=C1CSC(=S)N1CCCC1`, the pIC50 is 5.58.

Turning to `CN1CCN(C(=S)SCC2=CCOC2=O)CC1`, the negative-log IC50 (pIC50) is 6.11.

On to `O=C1OCC=C1CSC(=S)N1CCOCC1`, for which the pIC50 was 5.61.

`O=C1OCC=C1CSC(=S)Nc1ccccc1`: the negative-log IC50 (pIC50) was 3.95.

In the case of `Cc1ccc(NC(=S)SCC2=CCOC2=O)cc1`, the negative logarithm of the IC50 (pIC50) is 5.26.

Regarding `O=C1OCC=C1CSC(=S)NCc1ccccc1`, the negative-log IC50 (pIC50) is 4.82.

`CN(C)C(=S)SCC1=CC(=O)OC1`: the IC50 was over 50 µg/mL.

Consider `CCN(CC)C(=S)SCC1=CC(=O)OC1`, for which the negative logarithm of the IC50 (pIC50) is 4.68.

Tested on in a further test: not listed separately
Put plainly: Antitumor activity against human EC9706 cells after 72 hrs by MTT assay. The format is functional, cell-based. As to conditions: Homo sapiens, EC9706, 72 h; read-out: IC50. In short, it runs like this: as §1
As for `CNC(=S)SCC1=CCOC1=O`, the negative logarithm of the IC50 (pIC50) is 4.07.

Regarding `CN(C)C(=S)SCC1=CCOC1=O`, the negative logarithm of the IC50 (pIC50) is 3.74.

Consider `CCN(CC)C(=S)SCC1=CCOC1=O`, for which the pIC50 was 3.87.

In the case of `CC(C)NC(=S)SCC1=CCOC1=O`, the negative-log IC50 (pIC50) was 4.23.

With `O=C1OCC=C1CSC(=S)NC1CC1`, the negative logarithm of the IC50 (pIC50) is 4.27.

Turning to `O=C1OCC=C1CSC(=S)NC1CCCCC1`, the IC50 was over 50 µg/mL.

`O=C1OCC=C1CSC(=S)N1CCCC1`: the pIC50 is 4.84.

`CN1CCN(C(=S)SCC2=CCOC2=O)CC1`: the negative-log IC50 (pIC50) is 4.85.

As for `O=C1OCC=C1CSC(=S)N1CCOCC1`, the negative logarithm of the IC50 (pIC50) was 4.58.

On to `O=C1OCC=C1CSC(=S)Nc1ccccc1`, for which the pIC50 is 4.79.

For `Cc1ccc(NC(=S)SCC2=CCOC2=O)cc1`, the pIC50 was 4.04.

Consider `O=C1OCC=C1CSC(=S)NCc1ccccc1`, for which the pIC50 is 4.47.

Turning to `CN(C)C(=S)SCC1=CC(=O)OC1`, the pIC50 is 5.12.

`CCN(CC)C(=S)SCC1=CC(=O)OC1`: the IC50 was over 50 µg/mL.

The next test deals with MCF7. Put plainly: Antitumor activity against human MCF7 cells after 72 hrs by MTT assay. The format is functional, cell-based. As to conditions: Homo sapiens, MCF7, 72 h; read-out: IC50. The method in brief:
as §1
As for `CNC(=S)SCC1=CCOC1=O`, the pIC50 is 4.08.

As to `CN(C)C(=S)SCC1=CCOC1=O`, the half-maximal inhibitory concentration (IC50) was over 50 µg/mL.

`CCN(CC)C(=S)SCC1=CCOC1=O`: the pIC50 was 3.92.

Consider `CC(C)NC(=S)SCC1=CCOC1=O`, for which the pIC50 is 3.87.

`O=C1OCC=C1CSC(=S)NC1CC1`: the negative logarithm of the IC50 (pIC50) is 4.02.

`O=C1OCC=C1CSC(=S)NC1CCCCC1`: the pIC50 was 3.75.

On to `O=C1OCC=C1CSC(=S)N1CCCC1`, for which the pIC50 was 4.25.

With `CN1CCN(C(=S)SCC2=CCOC2=O)CC1`, the negative logarithm of the IC50 (pIC50) was 4.06.

As for `O=C1OCC=C1CSC(=S)N1CCOCC1`, the negative-log IC50 (pIC50) was 4.22.

Take `O=C1OCC=C1CSC(=S)Nc1ccccc1`: the negative logarithm of the IC50 (pIC50) is 4.05.

Consider `Cc1ccc(NC(=S)SCC2=CCOC2=O)cc1`, for which the negative-log IC50 (pIC50) is 4.01.

As for `O=C1OCC=C1CSC(=S)NCc1ccccc1`, the pIC50 is 4.50.

Take `CN(C)C(=S)SCC1=CC(=O)OC1`: the pIC50 is 3.80.

For the compound `CCN(CC)C(=S)SCC1=CC(=O)OC1`, the IC50 is over 50 µg/mL.

In the next test the test system is PC-3. Put plainly: Antitumor activity against human PC3 cells after 72 hrs by MTT assay. Type of test: functional, cell-based. Conditions: Homo sapiens, PC-3, 72 h; read-out: IC50. In short, it runs like this:
as §1
`CNC(=S)SCC1=CCOC1=O`: the pIC50 is 4.12.

As to `CN(C)C(=S)SCC1=CCOC1=O`, the pIC50 is 3.83.

Regarding `CCN(CC)C(=S)SCC1=CCOC1=O`, the pIC50 was 4.24.

Turning to `CC(C)NC(=S)SCC1=CCOC1=O`, the negative-log IC50 (pIC50) was 4.31.

In the case of `O=C1OCC=C1CSC(=S)NC1CC1`, the pIC50 is 3.93.

With `O=C1OCC=C1CSC(=S)NC1CCCCC1`, the IC50 is over 50 µg/mL.

For `O=C1OCC=C1CSC(=S)N1CCCC1`, the negative-log IC50 (pIC50) is 3.94.

Take `CN1CCN(C(=S)SCC2=CCOC2=O)CC1`: the negative-log IC50 (pIC50) is 4.39.

Regarding `O=C1OCC=C1CSC(=S)N1CCOCC1`, the pIC50 is 4.31.

Regarding `O=C1OCC=C1CSC(=S)Nc1ccccc1`, the negative logarithm of the IC50 (pIC50) is 3.73.

As to `Cc1ccc(NC(=S)SCC2=CCOC2=O)cc1`, the pIC50 was 4.03.

Consider `O=C1OCC=C1CSC(=S)NCc1ccccc1`, for which the negative logarithm of the IC50 (pIC50) was 4.86.

For `CN(C)C(=S)SCC1=CC(=O)OC1`, the IC50 is over 50 µg/mL.

Take `CCN(CC)C(=S)SCC1=CC(=O)OC1`: the IC50 was over 50 µg/mL.

Tested on in the next test: not listed separately
Put plainly: Antitumor activity against human SPC-A1 cells after 72 hrs by MTT assay. Conditions: Homo sapiens, SPCA1, 72 h; read-out: IC50. The format is functional, cell-based. In short, it runs like this: as §1
Regarding `CNC(=S)SCC1=CCOC1=O`, the negative logarithm of the IC50 (pIC50) was 4.36.

For the compound `CN(C)C(=S)SCC1=CCOC1=O`, the IC50 was over 50 µg/mL.

For the compound `CCN(CC)C(=S)SCC1=CCOC1=O`, the pIC50 is 4.06.

As for `CC(C)NC(=S)SCC1=CCOC1=O`, the pIC50 is 3.97.

On to `O=C1OCC=C1CSC(=S)NC1CC1`, for which the negative-log IC50 (pIC50) is 4.24.

In the case of `O=C1OCC=C1CSC(=S)NC1CCCCC1`, the IC50 was over 50 µg/mL.

`O=C1OCC=C1CSC(=S)N1CCCC1`: the pIC50 is 4.50.

As for `CN1CCN(C(=S)SCC2=CCOC2=O)CC1`, the negative logarithm of the IC50 (pIC50) is 4.27.

For `O=C1OCC=C1CSC(=S)N1CCOCC1`, the pIC50 was 4.42.

For the compound `O=C1OCC=C1CSC(=S)Nc1ccccc1`, the negative-log IC50 (pIC50) is 4.02.

In the case of `Cc1ccc(NC(=S)SCC2=CCOC2=O)cc1`, the pIC50 is 4.20.

In the case of `O=C1OCC=C1CSC(=S)NCc1ccccc1`, the negative logarithm of the IC50 (pIC50) was 4.70.

As for `CN(C)C(=S)SCC1=CC(=O)OC1`, the IC50 was over 50 µg/mL.

On to `CCN(CC)C(=S)SCC1=CC(=O)OC1`, for which the negative logarithm of the IC50 (pIC50) was 4.24.

As a reminder, the pIC50 is −log10 of the IC50, conventionally taken in molar units. As a reminder, the IC50 is the concentration at which inhibition is half-maximal.
